Screens: PubChem BioAssay, The Scripps Research Institute Molecular Screening Center
RBBP9 inh: inhibitors of human serine hydrolase RBBP9 | hit rate 0.2% among 220,000 | recombinant RBBP9, FP-Rh probe fluorescence polarization | O75884 | AID 1515 | inhibition, % at 7.94 µM;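 active = inhibition above the campaign mean of all tested compounds plus 3 SD, cut at about 14% in these data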
Target sequence (O75884 whole entry, looked up): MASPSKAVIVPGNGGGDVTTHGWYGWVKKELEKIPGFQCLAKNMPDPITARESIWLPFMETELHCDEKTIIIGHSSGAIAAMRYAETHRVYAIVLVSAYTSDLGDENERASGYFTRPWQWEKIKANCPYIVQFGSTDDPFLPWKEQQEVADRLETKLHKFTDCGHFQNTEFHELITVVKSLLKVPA
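Test system: recombinant human RBBP9; Timing: 30 min then 45 min, 25 °C; Detection: fluorescence polarization; Control set: RBBP9 with DMSO as uninhibited control, no-protein wells as full inhibition; Compound dosing: one concentration, 7.94 µM nominal, 0.794% DMSO; Probe or stimulus: FP-Rh activity-based probe, 375 nM before mixing.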
PRMT1 inh: blocks human protein arginine methyltransferase 1; Q99873; recombinant PRMT1, activity-based probe fluorescence polarization; inhibition, % at 2.79 µM; hit rate 1.3% among 370,000; AID 652257;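 active = inhibition above about 21% made by adding two undisclosed values, limit read from the data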
LEDGF integ inh: blocks HIV-1 LEDGF/p75-dependent DNA integration; TR-FRET IN-LEDGF/p75 DNA integration, Eu/Cy5; inhibition, % at 3.7 µM; hit rate 0.64% among 370,000; AID 743269;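 active = inhibition above the screen-wide mean plus 3 SD, cut at about 13% in these data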;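 also: signal is the Cy5 over europium emission ratio at 671 and 618 nm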
MBD2 inh: MBD2-methylated oligo binding inhibition. inhibition, % at 4.4 µM. TR-FRET, MBD2 binding to methylated oligonucleotide. AID 686964. hit rate 0.31% among 370,000. Q9UBB5; in the data active = inhibition above about 13%
Target sequence (Q9UBB5 whole entry, looked up): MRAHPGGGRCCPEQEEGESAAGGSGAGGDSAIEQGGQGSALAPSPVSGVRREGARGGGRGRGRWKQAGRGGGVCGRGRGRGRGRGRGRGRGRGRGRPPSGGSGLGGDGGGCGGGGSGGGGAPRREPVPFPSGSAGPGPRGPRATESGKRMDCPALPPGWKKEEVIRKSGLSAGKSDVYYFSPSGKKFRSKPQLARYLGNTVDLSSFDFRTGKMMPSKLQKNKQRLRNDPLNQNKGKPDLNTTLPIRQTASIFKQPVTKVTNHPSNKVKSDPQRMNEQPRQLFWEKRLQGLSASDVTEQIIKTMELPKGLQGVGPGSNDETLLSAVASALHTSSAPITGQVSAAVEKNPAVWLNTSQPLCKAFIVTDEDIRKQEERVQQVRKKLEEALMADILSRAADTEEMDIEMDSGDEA
ABHD5-PLIN5 inh: blocks binding of human ABHD5 to perilipin-5; Q00G26+Q8WTS1; Split G. princeps luciferase complementation, luminescence, 4 h; inhibition, % at 4 µM; hit rate 0.78% among 360,000; AID 602281;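 active = inhibition above the mean inhibition across every tested compound plus 3 SD, cut at about 22% in these data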
UHRF1 binding: human UHRF1 methylated DNA binding inhibitors | UHRF1 binding to methylated oligo, TR-FRET | inhibition, % at 4.4 µM | hit rate 0.75% among 370,000 | AID 687016; in the data active = inhibition above about 21%;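 also: UHRF1 SRA domain binding a hemimethylated CpG hairpin DNA probe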
RBBP9 inh conf: human RBBP9 inhibition, confirmation; shares compounds with RBBP9 inh; recombinant RBBP9, FP-Rh probe fluorescence polarization; inhibition, % at 7.94 µM; hit rate 36% among 410; AID 1537;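 active = inhibition above the hit cutoff derived for the primary screen, cut at about 15% in these data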
ABHD5 PLIN5 conf: confirmation of human ABHD5-PLIN5 interaction inhibitors; shares compounds with ABHD5-PLIN5 inh; biochemical ABHD5-PLIN5 interaction, luminescence; inhibition, % at 4 µM; hit rate 67% among 2,200; in the data active = inhibition above about 23%
HNF4 split-luc: counter-screen for ABHD5-PLIN5 inhibitors: HNF4 split-luciferase. HNF4 dimerization, luminescence, biochemical. AID 651674. hit rate 77% among 2,200. inhibition, % at 4 µM. shares compounds with ABHD5-PLIN5 inh;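 active = mean inhibition across replicate wells exceeding the computed hit threshold, cut at about 13% in these data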;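 also: light from luciferase halves that rejoin when HNF4 fusion proteins dimerize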
PRMT1 confirm: PRMT1 (human) inhibition, FP confirmation; shares compounds with PRMT1 inh; hit rate 42% among 3,300; recombinant His-PRMT1, activity-based probe fluorescence polarization; inhibition, % at 2.79 µM;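 active = mean inhibition across replicates above the hit cutoff derived for the earlier primary screen, cut at about 22% in these data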
UHRF1 ctr MBD2: inhibits human UHRF1 binding to methylated oligonucleotide, MBD2 counter-screen | TR-FRET | hit rate 25% among 1,000 | inhibition, % at 4.4 µM | AID 720530 | shares compounds with MBD2 inh; in the data active = inhibition above about 21%;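 also: UHRF1 SRA domain binding a labeled hemimethylated CpG hairpin DNA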
MBD2 confirm: MBD2-DBD methyl-DNA binding inhibition, TR-FRET confirmation; shares compounds with MBD2 inh; inhibition, % at 4.4 µM; hit rate 26% among 1,000; TR-FRET MBD2-DBD binding to methylated oligonucleotide
IN multimer act: counter-screen for LEDGF/p75 integration inhibitors: HIV-1 integrase multimerization activators | shares compounds with LEDGF integ inh | TR-FRET HIV-1 integrase multimerization, biochemical | activation, % at 7.7 µM | hit rate 17% among 2,000 | AID 1053131; in the data active = activation above about 8.9%
TR-FRET interf: counter-screen for LEDGF/p75 integration inhibitors: TR-FRET optical interference. TR-FRET optical interference counterscreen, HIV-1 IN multimerization. inhibition, % at 7.7 µM. shares compounds with LEDGF integ inh. 2,000 tested, under 10 active;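 active = inhibition above the mean over all tested compounds plus 3 SD, which no compound reached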
LEDGF integ conf: LEDGF/p75-dependent HIV-1 integration inhibition, confirmation; inhibition, % at 3.7 µM; TR-FRET LEDGF/p75-dependent HIV-1 integration, biochemical; hit rate 36% among 2,000; shares compounds with LEDGF integ inh
Each line names hits and unclear results; the compound was inactive in the other large screens (follow-up assays come after a bar, where shown). A selection: hits, their analogues and other compounds. The true share with any hit is near 3.1%. Rule as the data show it, unless noted: active = inhibition above about 14%; inactive = the rest.

C=CCN1C(=O)[C@@H](CC(=O)NCc2cccs2)[C@]2(C(=O)OC)CCCCC=C12	none (no result: RBBP9 inh, ABHD5-PLIN5 inh)
Cc1ccc(N2CCN(c3ccc(NC(=O)CCC(=O)O)cc3)CC2)cc1	none
CC(=O)N(c1ccc2oc(=O)sc2c1)S(=O)(=O)c1ccccc1	RBBP9 inh 17, PRMT1 inh 91 | RBBP9 inh conf inactive | PRMT1 confirm 65
CCOc1ccc(S(=O)(=O)Nc2ccc(Cl)cn2)c(C)c1C	RBBP9 inh 17 | RBBP9 inh conf inactive
COc1ccc(NC(=O)[C@@]2(CC(=O)O)CC(/C=C/c3ccccc3)=NO2)cc1	none (no result: RBBP9 inh)
N#CC(=C1C=CC(=NO)C(Cl)=C1)c1ccc(Cl)cc1	none (no result: RBBP9 inh)
Cc1nc2c(nc1C)C(=O)c1ccccc1C2=O	none (no result: RBBP9 inh)
CCOC(=O)[C@H]1[C@H]2COc3ccc(C)cc3[C@@H]2N2C(=O)CN(Cc3ccc(Cl)cc3)C(=O)[C@@]12C	none (no result: RBBP9 inh)
CCN=c1scc(C)n1/N=C/c1ccc(O)c(O)c1O	RBBP9 inh 34, PRMT1 inh 60, LEDGF integ inh 52 | RBBP9 inh conf 61 | IN multimer act 20 | TR-FRET interf inactive | LEDGF integ conf 36
CN(Cc1ccc(F)cc1)C(=O)CN1C(=O)C2(OCCCO2)c2ccccc21	none (no result: RBBP9 inh, ABHD5-PLIN5 inh)
Nc1nc(-c2ccco2)c(-c2ccco2)s1	RBBP9 inh 17, PRMT1 inh 40, LEDGF integ inh 30 | RBBP9 inh conf inactive | PRMT1 confirm inactive | IN multimer act 8.9 | TR-FRET interf inactive | LEDGF integ conf 19
O=C(OC12CCCN(C1)/C(=C/c1cccc(Cl)c1)C2)c1ccno1 (configuration not stated)	none (no result: RBBP9 inh, ABHD5-PLIN5 inh)
N#C/C(=C\c1cc(O)c(O)c(O)c1)C(N)=O	RBBP9 inh 18, PRMT1 inh 59, LEDGF integ inh 68, MBD2 inh 32, UHRF1 binding 47 | RBBP9 inh conf 20 | UHRF1 ctr MBD2 inactive | MBD2 confirm inactive | IN multimer act 31 | TR-FRET interf inactive | LEDGF integ conf 31
COc1ccc(NC(=O)c2cc3ccccc3cc2OC)cc1	none (no result: RBBP9 inh)
NC(=O)CC1Nc2cccc3cccc(c23)NC1=O (configuration not stated)	RBBP9 inh 29, LEDGF integ inh 19 | RBBP9 inh conf inactive | IN multimer act 35 | TR-FRET interf inactive | LEDGF integ conf 32
Cc1nnc(Sc2cc(NCCCO)c([N+](=O)[O-])c3nonc23)s1	RBBP9 inh 22, PRMT1 inh 91, ABHD5-PLIN5 inh 27 | RBBP9 inh conf 30 | ABHD5 PLIN5 conf 49 | HNF4 split-luc 111 | PRMT1 confirm 84
COc1cc(CNCCO)cc(Cl)c1OCc1ccccc1Cl	none
COCCN=c1scc(-c2cccs2)n1/N=C/c1ccc(O)c(O)c1O	RBBP9 inh 36, PRMT1 inh 54 | RBBP9 inh conf 63 | PRMT1 confirm 27
CN(C)c1ccc(N(C)C)c(C(O)(c2ccccc2)c2ccccc2)c1	none (no result: RBBP9 inh, ABHD5-PLIN5 inh)
COc1ccc(OC)c2c1C(=O)C(Cl)=C(Cl)C2=O	RBBP9 inh 79, PRMT1 inh 91, ABHD5-PLIN5 inh 93 | RBBP9 inh conf 81 | ABHD5 PLIN5 conf 104 | HNF4 split-luc 111
O=C1C(CSCc2ccccc2)NC(=S)N1c1ccccc1 (configuration not stated)	RBBP9 inh 30, PRMT1 inh 27 | RBBP9 inh conf 20 | PRMT1 confirm 68
COCCCNc1c2c3c(cccc3[nH]c1=O)C(=O)c1ccccc1-2	RBBP9 inh 49, PRMT1 inh active | RBBP9 inh conf 80
NC1=NC(=O)CC(C(=O)NCc2ccccc2)S1 (configuration not stated)	RBBP9 inh 14, PRMT1 inh 36 | RBBP9 inh conf inactive | PRMT1 confirm inactive
Cc1nnc(Sc2cc(NCCO)c([N+](=O)[O-])c3nonc23)s1	RBBP9 inh 18, PRMT1 inh 85, ABHD5-PLIN5 inh 50 | RBBP9 inh conf 24 | ABHD5 PLIN5 conf 52 | HNF4 split-luc 114 | PRMT1 confirm 89
Cc1ccc(CNC(=O)c2c(-c3ccccc3Cl)noc2C)cc1	none (no result: RBBP9 inh)
O=C(/C=C/c1ccc(O)cc1)c1ccccc1	none
CCN(CC)C(=O)C(=O)c1cccn1-c1ccccc1C#N	RBBP9 inh 21 | RBBP9 inh conf inactive
COc1ccc(N/C=C2\CCc3ccccc3C2=O)cc1	RBBP9 inh 18, PRMT1 inh 59 | RBBP9 inh conf inactive | PRMT1 confirm 44
